Experiment: Toxicity liver stage against HepG2, at 10uM
Type: cell-based
Parameters: test concentration 10 uM, cell line HepG2-A16-CD81EGFP
Details: human, HepG2-A16-CD81EGFP cells; read-out: INHIBITION
Procedure, shortened: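 Uninfected HepG2-A16-CD81EGFP cells, 3 × 10^3 per well, 1536-well, plated on prespotted compound at 10 μM final, parasite-free screening media added to match infected plates; puromycin 10 μM positive, DMSO 0.5% negative; run in parallel with 48 h PbLuc assay at 37 °C, 5% CO2; viability by CellTiter-Glo luminescence, normalized to controls.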

SMILES | cytotoxicity at 10 µM [%]
Cc1occc1C(=O)N1CCC2(CCCN(CC3CCC3)C2=O)C1 (stereo not drawn) | -5.47
Cc1noc(C2CCN(C(C)c3nc(C4CC4)no3)CC2)n1 (stereo not drawn) | 7.57
CNS(=O)(=O)CC(=O)N1CCC(c2cc3ccccc3[nH]2)CC1 | 3.12
Cn1cc(C(=O)OC2CN(c3nc4c(C(F)(F)F)cccc4s3)C2)nn1 | -11.8
O=C(Nc1cnn(CCN2CCOCC2)c1)c1cc(F)ccc1F | -8.8
CCC(CO)NCc1ccc(-c2ccccc2F)o1 (stereo not drawn) | -2.49
Cc1ccc(S(=O)(=O)N2CCOCC2C(N)=O)c(F)c1 (stereo not drawn) | -5.22
COc1ccc(NC(=O)N(C)Cc2ccsc2)cn1 | -2.36
CCS(=O)(=O)N(C)C1CCN(C(=O)c2ccc(Cl)cc2)CC1 | -5.87
CCN1CC2(CCC1=O)CCN(Cc1cccc(C#N)c1)CC2 | -1.1
O=C(NCc1ccc(CN2CCCC2)cc1)NCc1ccon1 | -0.145
CNC(=O)[C@@H]1COC[C@H]2CN(C(=O)c3ccc(C)c(F)c3)C[C@H]21 | 0.165
CCC(c1nc(C(C)C)nn1-c1ccccn1)n1cccn1 (stereo not drawn) | 5.66
O=C(CC1[C@H]2CN(Cc3ccncc3)C[C@@H]12)N1CCCC1 (stereo partly drawn) | 2.58
O=c1[nH]c(COc2ccc(Cl)cc2)nc2c1CCNC2 | 6.6
NC(=O)NC(=O)CCSCc1coc(-c2ccc(F)cc2)n1 | -7.45
Cc1cnn(CC2CCCN2C(=O)c2cccc3[nH]ncc23)c1 (stereo not drawn) | -10.8
COc1cccc(CC(=O)N2CC[C@H]3[C@@H]2CCC(=O)N3C)c1 | -4.57
O=C(c1cc[nH]n1)N(Cc1cccc(O)c1)CC1CC1 | 8.27
COC1CCN(S(=O)(=O)N2CC(c3ccccc3)C(C)(C)C2)CC1 (stereo not drawn) | 3.64
CNC(=O)[C@H]1C[C@@H]2CN(S(=O)(=O)c3ccc(C)c(F)c3)C[C@@H]2N1C | -3.03
COc1ccc2[nH]cc(-c3ccnc(NC4CCCC4)n3)c2c1 | -6.33

SMILES | cytotoxicity at 10 µM [%]
CCCNc1cc(C(=O)N2CCOCC2)nc(C)n1 | 10.8
CC(C)NS(=O)(=O)c1ccccc1CNCc1cccc(O)c1 | -7.19
CNc1oc(-c2ccc(S(=O)(=O)N(C)C)o2)nc1C#N | -5.96
CS(=O)(=O)CCCN1CCN(C(C#N)c2ccccc2)CC1 (stereo not drawn) | -3.14
CSCc1cccc(S(=O)(=O)N2CCCCCC2)c1 | 6.91
Cn1cnc2c(-c3cccnc3)nc(C3CCN(S(C)(=O)=O)CC3)cc21 | -118
CS(=O)(=O)NCCCNCc1cc(F)ccc1Br | 15.7
Cc1ccsc1C(=O)N1CC(C(=O)NCC2CC2)C2(CCOCC2)C1 (stereo not drawn) | 0.955
CC(=O)c1cccc(S(=O)(=O)N2CSCC2C(=O)NCC(F)(F)F)c1 (stereo not drawn) | 3.78
O=C1NCCCCC1NC(=O)N1CCc2ccccc21 (stereo not drawn) | -0.734
NC(=O)CN1CCC(c2cccc(Oc3ccccc3)n2)CC1 | -4.72
CN(Cc1ccco1)[C@@H]1CN(Cc2cccs2)C[C@@H]2CCCO[C@@H]21 | 3.65
CC(=O)c1ccc(NCc2cc3n(n2)CCCN(S(C)(=O)=O)C3)nc1 | 1.02
CCCn1cc(CN2CCC(c3[nH]ncc3S(C)(=O)=O)C2)cn1 (stereo not drawn) | 4.27
COCCn1cnc2ccc(NC(=O)C(C)C)cc2c1=O | -9.46
Cc1oncc1C(=O)N1CCCc2c(C#N)nn(C)c2C1 | -134
CCN(c1ccc(C(=O)N2CCCC2c2cnn(C)c2)cn1)C(C)C (stereo not drawn) | -0.607
CCC(=O)NS(=O)(=O)c1cccnc1Nc1cccc(Cl)c1Cl | 0.0207
Cc1nc(C(C)C)sc1C(C)N(C)C(=O)c1ccc(=O)n(C)c1 (stereo not drawn) | 1.46
CCc1nccn1C1CCCN(C(=O)COCC(F)(F)F)C1 (stereo not drawn) | -9.74
CN(C)[C@@H]1CN(C(=O)Cc2ccccc2)[C@@H]2CCCO[C@H]12 | 3.31
O=C(NCc1ccc(Cl)s1)c1cc(CN2CCCC(O)C2)on1 (stereo not drawn) | -52.3

SMILES | cytotoxicity at 10 µM [%]
CCO[C@H]1CC[C@H]2[C@H]1OCCN2C(=O)COc1ccccc1 | -94
COC(=O)c1cccc(C(=O)N(C)Cc2ccsc2)c1 | 10.7
CCc1nc(C2CCCN2C(=O)c2ccc(N3CCCC3)nn2)no1 (stereo not drawn) | -3.27
NCC1CCC(C(NC(=O)C2CC2)c2ccccn2)CC1 (stereo not drawn) | -12.6
Cc1cc(C)c2nc(C)c(C(=O)N3CCC(CCN(C)C)CC3)cc2c1 | -4.91
CC(c1cccc(-c2ccc(C(=O)O)cc2Cl)c1)N(C)C (stereo not drawn) | -2.25
CC(=O)NC[C@H]1COCc2nc3c(C)cccc3n21 | 8.65
CN(C)C(=O)c1cc(-c2ccccc2)[nH]n1 | -4.5
CN(CCN1CCN(c2ccccc2)CC1)C(=O)Nc1ccccn1 | 6.37
Cc1nc(C2CCCN2CC(=O)N(Cc2ccsc2)C2CC2)no1 (stereo not drawn) | -12.1
Cc1ccccc1SCC(=O)NC1CCC(O)CC1 (stereo not drawn) | 9.58
COc1cccc([C@@H]2CN(C3CCCC3)C[C@H]2C(=O)O)c1 | -5.89
CCS(=O)(=O)CCNC(=O)c1ccc(-c2ccc(C)cc2)cc1F | -14.2
c1cnc(N2C[C@H]3CCN(CC4CC4)C[C@H]3C2)cn1 | -108
O=S(=O)(c1c(N2CCCC2)ccc2nonc12)N1CCCC1 | 5.95
COc1ccc(O[C@H]2COCCN(Cc3cccc4c3OCO4)C2)cc1 | 0.375
CC1CN(C(=O)c2nccnc2N)c2ccc(F)cc2O1 (stereo not drawn) | 4.28
Cc1ccc(C2CCCCCN2C(=O)Nc2cn[nH]c2)o1 (stereo not drawn) | 5.16
Cc1nn(C)c(C)c1CC(C)NC(=O)NCc1ccn(C(C)C)n1 (stereo not drawn) | -1.54
CCCN1CC2(CCN(c3ncc(F)cn3)CC2)CC1C(=O)O (stereo not drawn) | -1.71
CC(C)c1nnc2n1CC(CNCc1nc3ccccc3s1)CC2 (stereo not drawn) | 13
CC(=O)N(C)Cc1cccc(NC(=O)CCCc2nc(C(C)C)no2)c1 | -2.07

SMILES | cytotoxicity at 10 µM [%]
O=C1CO[C@H]2CN(Cc3cccc(F)c3F)C[C@@H]2N1C1CCOCC1 | -12.3
COc1ccccc1CN1CCC(Cc2cnc(CN(C)C)cn2)CC1 | -6.45
Cc1cccc(-n2cc(CN3CCN(C)[C@@H]4CS(=O)(=O)C[C@@H]43)cn2)c1 | 2.25
O=C(c1cccc(Cl)c1)N1CCCC2(CCCNC2)C1 (stereo not drawn) | -152
CC(C)[C@@H]1CN(Cc2ccccc2C#N)C[C@H]1NC(=O)N(C)C | -12.3
Cc1cnc(C(=O)N2C[C@@H](NS(C)(=O)=O)[C@@H]3OCCC[C@@H]32)cn1 | -89.7
Cc1n[nH]c(C)c1C1CCCN1C(=O)c1cc(Br)c[nH]1 (stereo not drawn) | -4.08
Cc1ccc(N2C[C@@H]3CN(Cc4csc(C)n4)CCO[C@@H]3C2)nn1 | 7.64
O=C(c1ccccc1)N1CCC2(CC1)CC(Oc1ccccc1)CO2 (stereo not drawn) | 16.6
Cc1nnc2n1CCN(CCOc1ccc(C(C)(C)C)cc1)C2 | -17.1
CC(C#N)CNS(=O)(=O)c1ccc(Br)c(F)c1 (stereo not drawn) | -12.3
CCc1cc(N[C@@H]2CC[C@@H](N)C2)n2nc(C)c(C)c2n1 | 2.2
O=C(CN1CCOc2ccccc2C1)NCc1cc2n(n1)CCNC2 | 1.03
COCC(=O)NCCC(=O)N1CCN(S(=O)(=O)c2ccc(Br)cc2)CC1 | -38.2
CCSCCNC(=O)c1ccc(S(=O)(=O)N2C[C@H]3C[C@@H]2CN3)cc1 | -1.98
O=C(c1cn[nH]c1)N1CCC2(CCCN(Cc3ccc(F)c(F)c3)C2)C1 (stereo not drawn) | 6.07
CC(NC(=O)NCCOc1ccc(F)c(F)c1)c1nncn1C (stereo not drawn) | -0.192
O=C(c1cnccn1)N1CCO[C@H]2[C@H](OCc3cccnc3)CC[C@@H]21 | -9.45
CCC(CC)N(Cc1ccc2c(c1)OCO2)C(=O)c1ccc(=O)n(C)c1 | 9.06
OC[C@H]1CN(Cc2c(Cl)cncc2Cl)C[C@H]1CN1CCOCC1 | -107
CN(C1CCN(C(=O)NCCc2ccc(F)cc2F)CC1)S(C)(=O)=O | 12.3
Cn1ncc2c1CCCN(C(=O)C1CCCC1)C2 | 4.13

SMILES | cytotoxicity at 10 µM [%]
Cc1nn(C)c2nc(N(Cc3cnn(C)c3)C3CCCCC3)sc12 | -1.24
CC(C)N1CCO[C@@H]2CN(S(=O)(=O)c3cccs3)CC[C@@H]2C1 | 5.9
Cc1c[nH]c(CN(C)C(=O)c2ccc(CSc3nnc[nH]3)o2)n1 | 1.12
COC(=O)C(C)(C)NC(=O)c1scnc1Cl | -2.31
Cn1cc(C(=O)N2CC[C@@]3(O)CCN(C(=O)C4CCC4)C[C@H]3C2)cn1 | -140
COc1ccc(C(C)Nc2ncc(C(N)=O)cc2Cl)c(OC)c1 (stereo not drawn) | 19.1
CC(C)C(C(=O)N1CCN(Cc2ccncc2)CC1)n1cncn1 (stereo not drawn) | -13
Cc1c(CCC(=O)Nc2ccc(Br)cn2)cnn1C | -6.14
CC(=O)CSc1nc2c(cnn2CCO)c(=O)[nH]1 | -2.22
Cc1cc(C)n(CC(=O)N2CCC(c3ccn4nccc4n3)CC2)n1 | -0.0825
CC(NC(=O)CCCn1cnc2ccccc2c1=O)c1ncn[nH]1 (stereo not drawn) | -4.31
Cc1cccc(-c2noc(Cn3nc(C(N)=O)ccc3=O)n2)c1 | -1.15
Cc1ccc2c(c1)CCC21CCN(C(=O)CO)CC1 | -8.13
CCn1nccc1CN(C)c1[nH]cnc2nc(C)nc1-2 | -7.97
COCC(C)NC(=O)c1cncc(Br)c1 (stereo not drawn) | 3.73
c1cc(CN2CCc3ncnc(C4CCOC4)c3CC2)ccn1 (stereo not drawn) | -0.703
COc1ccc(CNC(=O)Nc2cccnc2OC)cc1O | -26.3
OCCN1CCN(CC(O)c2ccc(C(F)(F)F)cc2)CC1 (stereo not drawn) | -10
Cc1nc(C2CCCN2Cc2nc(C)c(C)o2)no1 (stereo not drawn) | -2.53
O=C(NC1CCC1)C1=NOC2(CCN(Cc3ccco3)C2)C1 (stereo not drawn) | -80.6

Reference: ChEMBL document CHEMBL4513216, “Probing the Open Global Health Chemical Diversity Library for Multistage-Active Starting Points for Next-Generation Antimalarials” (ACS Infect Dis, 2020)
